Calls of active or inactive are those of the source. No cut-off for these calls is given here.
Tests used:
Mus musculus [1] = assay: Anticonvulsant activity in ip dosed Albino mouse by MES test; assay type: functional
How it was run: (§1)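 Albino mice of matched age and weight, 12-h light/dark cycle, free food and water. Compound given ip in 30% PEG 400 and 10% water, 0.01 ml/g body weight. MES test by NIH antiepileptic drug development program standard procedures. ED50 from groups of six mice at several doses at time of peak effect; Litchfield–Wilcoxon with 95% confidence intervals.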

Mus musculus [2] = assay: Anticonvulsant activity in ip dosed Albino mouse by PTZ test; assay type: functional, organism-based
How it was run: (§2)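 Mice of matched age and weight, 12-h light/dark cycle, food and water ad libitum. Dosing ip in 30% PEG 400 and 10% water at 0.01 ml/g body weight. PIC and PTZ seizure tests run by NIH antiepileptic drug development program standard procedures.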

Mus musculus [3] = assay: Anticonvulsant activity in ip dosed Albino mouse assessed as time of peak effect by MES test; assay type: functional; how it was run: as §1
Mus musculus [4] = assay: Anticonvulsant activity in ip dosed Albino mouse by PIC test; assay type: functional, organism-based; how it was run: as §2

SMILES | ED50 (Mus musculus [1]) [µmol/kg] | Activity (Mus musculus [2]) | Activity (Mus musculus [3]) [h] | Activity (Mus musculus [4]) | Activity (Mus musculus [1])
O=S(=O)(NCc1ccccc1)NCc1ccccc1 [BENZYL(BENZYLSULFAMOYL)AMINE] | 238 | inactive | 2 | inactive | 
CCCCNS(=O)(=O)NCCCC [BUTYL(BUTYLSULFAMOYL)AMINE] | 295 | inactive | 2 | inactive | 
O=S(=O)(N1CCOCC1)N1CCOCC1 |  | inactive |  | inactive | inactive
O=S(=O)(NC1CC1)NC1CC1 |  | inactive |  | inactive | inactive
O=S(=O)(NC1CCCCC1)NC1CCCCC1 | 151 | inactive | 0.5 |  | 

— ChEMBL document CHEMBL1139056, “3D-QSAR design of novel antiepileptic sulfamides” (2007)
